According to ChEMBL document CHEMBL1125911, “Synthesis and biological activity of new HMG-CoA reductase inhibitors. 3. Lactones of 6-phenoxy-3,5-dihydroxyhexanoic acids” (J Med Chem, 1991):

Columns and labels:
Sus scrofa [1] = species: Sus scrofa; assay: Compound was tested for inhibition of Cu2+ catalyzed LDL oxidation and the potency relative to terbufucine was determined; assay type: functional
Outline: (§1)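 Porcine plasma LDL isolated by sequential ultracentrifugation (density 1.019-1.063 g/mL), dialysed against PBS pH 7.4, then diluted to 0.1 mg/mL protein. Preincubated 1 h at 37 °C under N2 with compound in ethanol. Oxidised with 5 μM Cu2+ for 2 h at 37 °C in air. Fluorescence read at ex 365/em 430 nm.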

Rattus norvegicus [2] = assay: Compound was tested for effect on serum LDL after oral administration of 30 mg/kg in male rats; assay type: functional
Outline: (§2)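 Male HOE:WISKf (SPF 71) rats, initial body weight over 180 g, n = 10 per group, dosed once daily in the morning by gavage in polyethylene glycol 400 for 7 days; controls received vehicle. Fasted after last dose, bled retroorbitally 24 h later under mild ether. Liver and body weight recorded. Pooled group serum was ultracentrifuged into VLDL (<1.006), LDL (1.006-1.04) and HDL (1.04-1.21). Values are % change versus control.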

Rattus norvegicus [3] = assay: Compound was tested for effect on body weight after oral administration of 30 mg/kg in male rats.; assay type: functional; outline: as §2
Sus scrofa [4] = species: Sus scrofa; assay: In vitro inhibition of Cu2+ catalyzed LDL oxidation; assay type: functional; outline: as §1
Rattus norvegicus [5] = assay: Compound was tested for effect on serum VLDL after oral administration of 30 mg/kg in male rats; assay type: functional; outline: as §2
Rattus norvegicus [6] = assay: Compound was tested for effect on serum HDL after oral administration of 30 mg/kg in male rats; assay type: functional; outline: as §2
Rattus norvegicus [7] = assay: Compound was tested for effect on liver weight after oral administration of 30 mg/kg in male rats.; assay type: functional; outline: as §2
Rattus norvegicus [8] = species: Rattus norvegicus; assay: Compound was tested for inhibition of microsomal lipid peroxidation and the potency relative to terbufucine was determined; assay type: functional
Outline: (§3)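 Rat liver microsomes in 50 mM Tris-HCl pH 7.4 with 100 mM KCl and 6.0 mM MgCl2, final protein 0.4 mg/mL. Peroxidation was started with ADP (2 mM)/FeCl3 (10 μM) plus an NADPH-regenerating system. Incubation 30 min at 37 °C with shaking. Thiobarbituric acid reactive substances were read at 535 nm.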

Rattus norvegicus [9] = species: Rattus norvegicus; assay: In vitro inhibition of microsomal lipid peroxidation; assay type: functional; outline: as §3
Rattus norvegicus [10] = species: Rattus norvegicus; assay: In vitro inhibition of microsomal lipid peroxidation at 10e-5 M conc.; assay type: functional; outline: as §3
Rattus norvegicus [11] = species: Rattus norvegicus; assay: Potency relative to mevinolin was determined with respect to IC50. […]; assay type: functional
Rattus norvegicus [12] = assay: In vivo inhibition of hepatic cholesterol de novo synthesis in rat after oral administration of 5 mg/kg dose; assay type: functional
Oryctolagus cuniculus [13] = assay: Tested in vivo for hypocholesterolemic activity by measuring its ability to decrease serum total cholesterol, after oral administration of 50 mg/kg body wt. per day in normolipidemic NZW rabbits; assay type: functional
Outline: (§4)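 NZW rabbits (n = 5 or 6) dosed orally daily for 10 days. Serum total cholesterol reported as % change versus control. For 20 mg/kg, that dose was given on days 11-20 after 10 mg/kg, with the value read on day 20. Error given as SEM.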

[14] = biological target: T1, 3-hydroxy-3-methylglutaryl-coenzyme A reductase (Homo sapiens) (UniProt P04035); assay: (§5) Inhibition of HMG-CoA reductase compared to mevinolin.; assay type: functional
T1 sequence (whole entry): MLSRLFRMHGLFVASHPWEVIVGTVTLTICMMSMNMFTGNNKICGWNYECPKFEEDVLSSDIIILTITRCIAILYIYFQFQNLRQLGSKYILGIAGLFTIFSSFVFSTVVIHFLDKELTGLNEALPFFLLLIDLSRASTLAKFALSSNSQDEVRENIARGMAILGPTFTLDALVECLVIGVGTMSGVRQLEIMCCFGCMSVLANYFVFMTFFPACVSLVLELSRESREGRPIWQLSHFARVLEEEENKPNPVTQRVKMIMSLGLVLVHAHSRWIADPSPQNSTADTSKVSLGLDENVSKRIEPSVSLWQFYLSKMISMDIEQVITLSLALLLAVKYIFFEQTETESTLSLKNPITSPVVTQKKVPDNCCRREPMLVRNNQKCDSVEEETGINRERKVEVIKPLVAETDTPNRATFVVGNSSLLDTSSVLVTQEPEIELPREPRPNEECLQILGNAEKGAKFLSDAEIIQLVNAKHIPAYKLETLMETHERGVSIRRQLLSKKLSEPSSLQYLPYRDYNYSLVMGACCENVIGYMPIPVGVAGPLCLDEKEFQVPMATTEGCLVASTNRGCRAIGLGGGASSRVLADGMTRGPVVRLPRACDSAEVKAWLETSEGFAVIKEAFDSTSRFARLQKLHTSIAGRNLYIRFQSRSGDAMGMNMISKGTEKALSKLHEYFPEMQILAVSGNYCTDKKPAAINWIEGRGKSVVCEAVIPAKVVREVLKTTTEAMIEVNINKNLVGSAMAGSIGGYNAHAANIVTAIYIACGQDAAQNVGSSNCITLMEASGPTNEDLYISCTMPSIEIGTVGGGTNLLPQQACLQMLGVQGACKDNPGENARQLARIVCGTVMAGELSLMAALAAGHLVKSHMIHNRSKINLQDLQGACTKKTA
Outline: (§6)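 Solubilized, partially purified rat liver HMG-CoA reductase. IC50 from four or five inhibitor concentrations. Relative potency compared IC50 with mevinolin (set to 100), corrected for molecular weight.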

Oryctolagus cuniculus [15] = assay: Tested in vivo for hypocholesterolemic activity by measuring its ability to decrease serum total cholesterol, after oral administration of 5 mg/kg body wt. per day in normolipidemic NZW rabbits; assay type: functional; outline: as §4
[16] = biological target: T2, 3-hydroxy-3-methylglutaryl-coenzyme A reductase (Homo sapiens, UniProt P04035); assay: Inhibition of the incorporation of sodium [14C]acetate into cholesterol in HEP G2 cells.; assay type: functional, cell-based, HepG2
T2 sequence (P04035 whole entry): T1 sequence (whole entry)

[17] = biological target: T3, 3-hydroxy-3-methylglutaryl-coenzyme A reductase (Rattus norvegicus) (UniProt P51639); assay: as §5; outline: as §6
T3 sequence (whole entry): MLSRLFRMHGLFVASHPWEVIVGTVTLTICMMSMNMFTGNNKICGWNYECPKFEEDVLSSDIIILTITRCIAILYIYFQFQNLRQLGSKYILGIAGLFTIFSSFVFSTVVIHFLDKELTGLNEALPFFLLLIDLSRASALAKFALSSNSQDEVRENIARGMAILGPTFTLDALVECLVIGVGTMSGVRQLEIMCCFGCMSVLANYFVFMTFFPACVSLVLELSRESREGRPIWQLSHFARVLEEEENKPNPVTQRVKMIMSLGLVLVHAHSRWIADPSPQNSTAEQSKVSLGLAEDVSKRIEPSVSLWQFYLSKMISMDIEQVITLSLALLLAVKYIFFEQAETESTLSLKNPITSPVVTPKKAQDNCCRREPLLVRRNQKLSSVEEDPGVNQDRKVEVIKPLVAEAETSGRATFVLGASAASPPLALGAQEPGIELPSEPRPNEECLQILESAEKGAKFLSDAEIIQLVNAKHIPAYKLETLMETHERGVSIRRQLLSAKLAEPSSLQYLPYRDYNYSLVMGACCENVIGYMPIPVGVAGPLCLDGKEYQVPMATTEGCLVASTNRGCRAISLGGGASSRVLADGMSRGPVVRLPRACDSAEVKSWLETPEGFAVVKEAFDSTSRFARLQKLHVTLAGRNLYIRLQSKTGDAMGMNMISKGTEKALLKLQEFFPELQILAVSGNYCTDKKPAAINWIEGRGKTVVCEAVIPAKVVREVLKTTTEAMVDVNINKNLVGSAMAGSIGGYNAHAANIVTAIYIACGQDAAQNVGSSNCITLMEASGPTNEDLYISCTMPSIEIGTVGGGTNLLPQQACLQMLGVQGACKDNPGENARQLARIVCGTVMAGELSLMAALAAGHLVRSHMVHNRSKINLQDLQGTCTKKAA

[18] = biological target: T4, 3-hydroxy-3-methylglutaryl-coenzyme A reductase (Rattus norvegicus, UniProt P51639); assay: In vitro inhibition of HMG-CoA reductase in solubilized rat liver.
T4 sequence (P51639 whole entry): T3 sequence (whole entry)

[19] = biological target: T4, 3-hydroxy-3-methylglutaryl-coenzyme A reductase; assay: In vitro inhibition of solubilized HMG-CoA reductase in rat liver.
Oryctolagus cuniculus [20] = assay: Tested in vivo for hypocholesterolemic activity by measuring its ability to decrease serum total cholesterol, after oral administration of 75 mg/kg body wt. per day in normolipidemic NZW rabbits; Very potent; assay type: functional, organism-based; design: dose 75 mg/kg, route oral

| Compound | IC50 (Sus scrofa [4]) [nM] | IC50 (Rattus norvegicus [9]) [nM] | Relative potency (Sus scrofa [1]) | Relative potency (Rattus norvegicus [8]) | inhibition (Rattus norvegicus [10]) [%] | further results |
| --- | --- | --- | --- | --- | --- | --- |
| CC(C)(Sc1cc(C(C)(C)C)c(O)c(C(C)(C)C)c1)Sc1cc(C(C)(C)C)c(O)c(C(C)(C)C)c1 [PROBUCOL] | 500 | – | 22 | – | – | Change (Rattus norvegicus [2]): -24%; Change (Rattus norvegicus [3]): 5%; Change (Rattus norvegicus [5]): 4%; Change (Rattus norvegicus [6]): -11%; Change (Rattus norvegicus [7]): 5% |
| Cc1cc(C)c(OCC2C[C@@H](O)CC(=O)O2)c(C(c2ccc(F)cc2)c2ccc(F)cc2)c1 (stereo partly specified) | – | – | – | – | – | Relative potency (Rattus norvegicus [11]): 33; Cholesterol (Rattus norvegicus [12]): 71.6%; Change (Oryctolagus cuniculus [13]): -19% |
| CC(=O)[O-].CC(C)c1c(OC[C@@H](O)C[C@@H](O)CC(=O)[O-])c(C(C)C)c(C(C)C)c(O)c1-c1ccc(F)cc1.[Na+].[Na+] | 6000 | – | 2 | < 0.1 | < 10 | Relative potency [14]: 1200; Change (Oryctolagus cuniculus [15]): -12%; IC50 [16]: 4.1 nM |
| CC(C)c1c(O)c(C(C)C)c(C(C)C)c(OCC(O)C[C@@H](O)CC(=O)[O-])c1-c1ccc(F)cc1.[Na+] (stereo partly specified) | 1100 | – | 10 | < 0.1 | 27 | Relative potency [17]: 34; Relative potency [14]: 900; IC50 [18]: 20 nM; IC50 [16]: 5.6 nM |
| CC(C)c1cc(-c2ccccc2)nc(-c2ccc(F)cc2)c1/C=C/[C@@H](O)C[C@@H](O)CC(=O)O | – | – | – | – | – | IC50 [19]: 3 nM |
| CC(C)c1cc(-c2ccc(F)cc2)c(/C=C/[C@@H](O)C[C@@H](O)CC(=O)[O-])c(C(C)C)n1.[Na+] | – | – | – | – | – | IC50 (Oryctolagus cuniculus [20]): Very potent; IC50 [19]: 3 nM |

Now from value to molecule, other results behind:

| IC50 (Sus scrofa [4]) [nM] | IC50 (Rattus norvegicus [9]) [nM] | Compound | Relative potency (Sus scrofa [1]) | Relative potency (Rattus norvegicus [8]) | inhibition (Rattus norvegicus [10]) [%] | further results |
| --- | --- | --- | --- | --- | --- | --- |
| 1000 | 3000 | CC(C)c1cc(Sc2ccc(F)cc2)cc(-c2ccc(F)cc2)c1O | 11 | 3 | 95 | – |
| 150 | 2800 | CC(=O)Oc1c(-c2ccc(F)cc2)c(C(C)C)c(O)c(C(C)C)c1C(C)C | 73 | 4 | 98 | – |
| – | 4800 | CC(=O)Oc1c(C(C)C)c(-c2ccc(F)cc2)c(O)c(C(C)C)c1C(C)C | – | 2 | 83 | – |
